Screens: PubChem, several laboratories
SENP7 block – blocks the human protease SENP7 | Q9BQF6 | recombinant SENP7, Z-RLRGG-aminoluciferin luminescence, 40 min | inhibition, % at 5 µM | hit rate 1.5% among 330,000 | AID 434973;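 active means inhibition above about 50% at the single test dose, limit read from the data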;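 further: plate controls were DMSO with enzyme for no effect and no enzyme buffer wells for full effect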
Target sequence (Q9BQF6 706-1050 limits assumed): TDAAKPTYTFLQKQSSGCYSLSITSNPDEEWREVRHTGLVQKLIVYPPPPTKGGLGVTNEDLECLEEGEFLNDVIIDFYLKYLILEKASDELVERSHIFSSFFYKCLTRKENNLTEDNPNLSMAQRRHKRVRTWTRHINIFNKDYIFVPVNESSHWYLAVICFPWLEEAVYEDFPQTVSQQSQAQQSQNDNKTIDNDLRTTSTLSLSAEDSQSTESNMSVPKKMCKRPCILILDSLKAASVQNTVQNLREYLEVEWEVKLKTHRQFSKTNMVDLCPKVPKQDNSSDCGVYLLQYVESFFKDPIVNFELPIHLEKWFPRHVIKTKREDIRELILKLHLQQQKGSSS
SENP1 FRET inh – SENP1 (human) catalytic domain inhibition | recombinant SENP1 catalytic domain, CyPet-SUMO1-YPet FRET cleavage | inhibition, % at 10 µM | Q9P0U3 | hit rate 0.21% among 360,000;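 active means inhibition at least 30% at 10 µM, raw YFP signal under a set limit, fluorescence ratio 0.5 to 1.5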;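 further: 0% = enzyme with DMSO and 100% = no enzyme wells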
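system = hSENP1 catalytic domain, recombinant | reagent = SFCypet-SUMO1-SFYpet substrate at 25 nM | doses = one dose per compound, 10 µM, 0.5% DMSO | incubation = enzyme reaction for 50 min at room temperature, dark | measured by = FRET, CFP and YFP emission | controls = no-enzyme low, enzyme-DMSO high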
SENP8 block-1 – blocks the human protease SENP8 | Q96LD8 | purified SENP8, Z-RLRGG-aminoluciferin cleavage, luminescence | inhibition, % at 10 µM | hit rate 1.2% among 330,000 | AID 2540; in the data active means inhibition above about 50%
SENP6 inh – SENP6 protease inhibition; Q9GZR1; Recombinant SENP6 catalytic domain, aminoluciferin luminescence; inhibition, % at 10 µM; hit rate 1.8% among 330,000; AID 2599;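 active means inhibition above about 50% at the single tested dose, limit read from the data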;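 further: plate controls were DMSO wells with enzyme for no effect and DMSO wells lacking enzyme for full effect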
Platelet DG rel – modulates dense granule release in human platelets; hit rate 0.22% among 300,000; inhibition, %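 (compounds screened at 7.5 µM in platelet-rich plasma)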; human platelet-rich plasma, SFLLRN dense granule ATP release, luminescence; AID 1663;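 active means mean replicate score, as percent of positive control, at or above 50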
SENP8 block-2 – blocks human SENP8 cleavage of Nedd8 substrate | Q96LD8 | recombinant SENP8, Nedd8 substrate fluorescence | inhibition, % at 20 µM | hit rate 0.64% among 360,000 | AID 602440; in the data active means inhibition mostly above about 40%, no sharp cut-off; inactive means mostly below about 27%
SENP8 inh conf – SENP8 (human) inhibition, single concentration confirmation | AID 624319 | hit rate 15% among 1,400 | purified SENP8, Nedd8-AMC/pro-Nedd8 cleavage fluorescence, 30 min | inhibition, % at 25 µM | shares compounds with SENP8 block-2; in the data active means inhibition mostly above about 39%, no sharp cut-off; inactive means mostly below about 34%
Active calls of the source: *; . = no result given. Hits are enriched below; roughly 2.6% of the tested compounds scored in any of these assays.

SMILES | SENP7 block | SENP1 FRET inh | SENP8 block-1 | SENP6 inh | Platelet DG rel | SENP8 block-2 | SENP8 inh conf
COc1ccc(O)c(C2(O)C(=O)c3ccccc3C2=O)c1 | -4 | 1 | -9 | -20 | 1 | 0 | .
Cc1cc(C)cc(NS(=O)(=O)c2cccs2)c1 | 2 | 0 | 6 | 14 | 25 | 12 | .
CC1=NN(c2ccc(C(F)(F)F)cn2)C(=O)C1 | 12 | 0 | 8 | 15 | 5 | 75* | 58*
CC(Nc1c([N+](=O)[O-])c(=O)oc2ccccc12)C(Cl)c1ccccc1 (centres undefined) | 4 | -1 | 2 | -13 | 0 | 52* | 11
CCOc1ccc(OCCNC(=O)C(NC(=O)c2c(F)cccc2F)C(C)C)cc1 (centres undefined) | -5 | -2 | -1 | -2 | . | -4 | .
O=C(c1ccc(Cl)cc1)c1cnc(-c2ccc(Cl)cc2)s1 | -4 | 0 | -14 | -4 | 1 | 30 | .
NC(=O)CC(NC(=O)Cc1ccc(Cl)cc1)c1ccc(NC2CCCCCCC2)c([N+](=O)[O-])c1 (centres undefined) | -2 | 2 | 5 | 7 | 3 | 23 | .
COc1ccc(/C=C2\SC(=S)N(CC(=O)N3CCN(C)CC3)C2=O)cc1 | -6 | -34 | -13 | -33 | 4 | 31 | .
O=C(NCCc1ccccc1)c1cnc2ccccn2c1=O | -8 | -1 | -6 | -20 | 4 | -276 | .
COC(=O)CNC(=O)c1ccccc1 | 7 | 2 | 1 | 4 | 0 | 51* | 5
COc1ccc(Br)cc1CNC(=O)Cn1nc(C)n2cccc2c1=O | 7 | 2 | 4 | 1 | 3 | 8 | .
O=C1OC(N2C(=O)CC[C@H]2C(=O)Nc2ccc(Br)cc2F)c2ccccc21 (some centres undefined) | -5 | 0 | -1 | -16 | -2 | 54* | 6
COc1cccc(N/N=C/c2cccc(Br)c2O)c1 | -11 | -26 | 26 | -7 | -10 | -26 | .
CC(C)(C)c1ccc2c(c1)OC(C(=O)N/N=C/c1ccc([N+](=O)[O-])o1)CO2 (centres undefined) | 10 | -50 | 2 | 2 | 15 | 44* | 15
COc1ccc(N2C(=O)CC(Nc3cccc([N+](=O)[O-])c3)C2=O)cc1 (centres undefined) | 8 | 4 | -8 | 6 | 6 | 47* | 29
CN(CC(=O)Nc1ccccc1Cl)C(=O)c1ccc(N2C(=O)CCC2=O)cc1 | -2 | -1 | 2 | 4 | . | 5 | .
Cc1ccc(S(=O)(=O)N[C@@H](C)C(=O)OCC(=O)N2c3ccccc3NC(=O)C2(C)C)cc1 | -11 | -2 | -19 | 4 | . | 10 | .
c1ccc(Nc2cc(Nc3ccccc3)[nH]n2)cc1 | 7 | 2 | -12 | -19 | 6 | 55* | 40
O=S(=O)(Nc1ccccn1)c1ccc(Cl)c2ccccc12 | -5 | 3 | -8 | 5 | -5 | -58 | .
O=C(N/N=C/c1ccc(Cl)cc1Cl)c1ccc2nc[nH]c2c1 | 0 | 5 | -5 | -16 | 9 | 11 | .
COc1ccc(NC(=O)C2c3ccccc3OCC(=O)N2Cc2ccc3c(c2)OCO3)cc1 (centres undefined) | . | 1 | . | . | . | -2 | .
[O-]/[N+](=N\Nc1ccc(Cl)cc1)c1ccccc1 | . | -1 | . | . | . | 11 | .
O=c1cc(-c2ccc(O)cc2)oc2cc(O)c([C@@H]3O[C@H](CO)[C@@H](O)[C@H](O)[C@H]3O)c(O)c12 | 6 | 1 | -2 | -20 | . | 45* | 10
Cc1nc2c(C(=O)Nc3ccc(N4CCCC(O)C4)cc3)snc2c(=O)[nH]1 (centres undefined) | -5 | 3 | -1 | -2 | -1 | 57* | -4
COCO/C=C(\NC(C)=O)c1ccccc1 | 8 | 2 | -6 | -19 | . | 6 | .
COc1ccc([N+](=O)[O-])cc1NC(=S)Nc1ccccc1 | -1 | 1 | 6 | -1 | 4 | 26 | .
O=C(O)c1ncsc1-c1ccccc1 | -3 | 1 | -3 | -12 | 12 | 43* | 23
COc1ccc([N+](=O)[O-])cc1NC(=S)NC(=O)C(C)(C)C | 2 | -2 | 2 | -1 | 4 | 40* | 27
